Assay results taken from ChEMBL document CHEMBL1141162, “Inhibition of carboxylesterases by benzil (diphenylethane-1,2-dione) and heterocyclic analogues is dependent upon the aromaticity of the ring and the flexibility of the dione moiety” (J Med Chem, 2005).
Several values for one entry are separate records, joined by “and”; a condition that tells them apart may be missing. Identical values can stand only once. Values belong to the compound of their own block, whether it stands above or below them.

What was measured:
[1] = target: T1, Liver carboxylesterase 1 (Homo sapiens, UniProt P23141); test: Inhibition constant against human liver carboxylesterase (hCE1) expressed in Sf21 cells using 3 mM o-NPA; type: cell-based, Oryctolagus cuniculus
T1 sequence (P23141 whole entry): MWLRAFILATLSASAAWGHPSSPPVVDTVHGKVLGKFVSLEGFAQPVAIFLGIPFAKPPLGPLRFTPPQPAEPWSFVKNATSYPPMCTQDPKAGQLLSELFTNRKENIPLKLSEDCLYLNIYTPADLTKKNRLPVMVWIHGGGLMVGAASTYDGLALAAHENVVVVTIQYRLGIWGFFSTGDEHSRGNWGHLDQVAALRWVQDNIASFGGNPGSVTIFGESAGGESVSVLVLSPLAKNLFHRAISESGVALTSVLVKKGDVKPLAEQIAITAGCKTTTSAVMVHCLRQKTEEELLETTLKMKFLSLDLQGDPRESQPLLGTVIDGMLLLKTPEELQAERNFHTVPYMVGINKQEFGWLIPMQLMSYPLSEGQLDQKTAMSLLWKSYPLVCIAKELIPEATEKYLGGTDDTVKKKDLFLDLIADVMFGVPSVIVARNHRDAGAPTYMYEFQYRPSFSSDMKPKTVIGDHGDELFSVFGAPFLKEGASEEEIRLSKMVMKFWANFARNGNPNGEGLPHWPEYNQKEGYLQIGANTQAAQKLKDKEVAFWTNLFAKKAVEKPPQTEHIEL

[2] = Inhibition constant against rabbit liver carboxylesterase (rCE) expressed in Sf21 cells using 3 mM o-NPA; design: species or system Oryctolagus cuniculus
[3] = target: T2, Cocaine esterase (Homo sapiens, UniProt O00748); test: Inhibition constant against human intestinal carboxylesterase (hiCE) expressed in Sf21 cells using 3 mM o-NPA
T2 sequence (O00748 whole entry): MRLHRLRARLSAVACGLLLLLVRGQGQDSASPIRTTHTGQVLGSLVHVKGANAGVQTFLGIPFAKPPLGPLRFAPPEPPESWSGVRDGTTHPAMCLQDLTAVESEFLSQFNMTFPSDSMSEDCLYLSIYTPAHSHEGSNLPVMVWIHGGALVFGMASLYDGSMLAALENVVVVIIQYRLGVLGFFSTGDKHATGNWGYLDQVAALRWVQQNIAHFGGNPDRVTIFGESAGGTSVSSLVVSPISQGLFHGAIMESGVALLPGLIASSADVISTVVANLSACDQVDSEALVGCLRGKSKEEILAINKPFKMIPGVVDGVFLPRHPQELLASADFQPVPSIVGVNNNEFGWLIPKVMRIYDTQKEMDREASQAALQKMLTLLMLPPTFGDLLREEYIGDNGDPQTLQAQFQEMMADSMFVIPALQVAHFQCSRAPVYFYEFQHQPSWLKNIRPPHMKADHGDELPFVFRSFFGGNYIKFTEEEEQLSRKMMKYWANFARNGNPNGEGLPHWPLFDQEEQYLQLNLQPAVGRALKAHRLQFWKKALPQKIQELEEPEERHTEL

[4] = target: Acetylcholinesterase (Homo sapiens, UniProt P22303); test: Inhibition of 1 mM acetylthiocholine (AcTCh) binding to human Acetylcholinesterase
Chain of Acetylcholinesterase (P22303 whole entry): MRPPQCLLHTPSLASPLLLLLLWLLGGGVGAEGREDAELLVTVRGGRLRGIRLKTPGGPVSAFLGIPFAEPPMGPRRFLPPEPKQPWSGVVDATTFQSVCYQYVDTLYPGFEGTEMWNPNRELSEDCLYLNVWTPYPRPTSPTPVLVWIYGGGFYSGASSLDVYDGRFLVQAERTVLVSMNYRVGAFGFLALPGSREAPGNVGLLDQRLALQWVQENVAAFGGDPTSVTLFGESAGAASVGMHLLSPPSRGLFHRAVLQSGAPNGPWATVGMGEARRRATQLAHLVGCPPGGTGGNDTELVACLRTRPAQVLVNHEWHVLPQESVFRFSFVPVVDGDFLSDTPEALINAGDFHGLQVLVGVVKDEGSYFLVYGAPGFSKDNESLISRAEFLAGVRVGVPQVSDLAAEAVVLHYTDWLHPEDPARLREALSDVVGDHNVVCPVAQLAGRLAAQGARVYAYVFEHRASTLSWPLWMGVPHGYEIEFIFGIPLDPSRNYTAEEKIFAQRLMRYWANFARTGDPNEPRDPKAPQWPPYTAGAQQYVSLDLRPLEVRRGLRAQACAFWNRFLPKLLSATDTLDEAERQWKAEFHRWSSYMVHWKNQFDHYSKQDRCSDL
Outline: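 Human acetylcholinesterase from a commercial supplier, assayed with 1 mM acetylthiocholine as substrate.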

Ki [1]: 255 nM
Structure (SMILES): O=C(C(=O)c1ccc2ccccc2c1)c1ccc2ccccc2c1
Ki [2]: 1.04 nM

Structure (SMILES): O=C(c1cccs1)C(O)c1cccs1 (stereo not drawn)
Ki [3]: 5610 nM
Ki [1]: 1660 nM and 4540 nM
Ki [4]: > 100000 nM

Structure (SMILES): O=C(C(=O)c1cc(Br)cs1)c1cc(Br)cs1
Ki [3]: 57.3 nM
Ki [4]: > 100000 nM

Structure (SMILES): O=C(C(=O)c1ccc(Br)s1)c1ccc(Br)s1
Ki [4]: > 100000 nM

Structure (SMILES): O=C(c1ccco1)C(O)c1ccco1 (stereo not drawn)
Ki [3]: > 100000 nM
Ki [1]: > 100000 nM
Ki ([1]; sf21): > 100000 nM
Ki [4]: > 100000 nM

Structure (SMILES): O=C(C(=O)c1cccs1)c1cccs1
Ki [3]: 1040 nM
Ki [1]: 212 nM and 874 nM
Ki [4]: > 100000 nM

Structure (SMILES): O=C(C(=O)c1ccco1)c1ccco1
Ki [3]: 8000 nM
Ki [1]: 1170 nM and 8480 nM
Ki [4]: > 100000 nM

Structure (SMILES): O=C(C(=O)c1ccsc1)c1ccsc1
Ki [3]: 6540 nM
Ki [1]: 365 nM and 2410 nM
Ki [4]: > 100000 nM

Structure (SMILES): O=C(C(=O)c1ccccn1)c1ccccn1
Ki [1]: 126 nM and 484 nM
Ki [4]: > 100000 nM
